Published values collected from several papers.
Compare with care: the assays were run in different laboratories.
Target: Mitogen-activated protein kinase kinase kinase kinase 2 (MAP4K2, Homo sapiens, UniProt Q12851)
Residues used in one study (Q12851 1-820): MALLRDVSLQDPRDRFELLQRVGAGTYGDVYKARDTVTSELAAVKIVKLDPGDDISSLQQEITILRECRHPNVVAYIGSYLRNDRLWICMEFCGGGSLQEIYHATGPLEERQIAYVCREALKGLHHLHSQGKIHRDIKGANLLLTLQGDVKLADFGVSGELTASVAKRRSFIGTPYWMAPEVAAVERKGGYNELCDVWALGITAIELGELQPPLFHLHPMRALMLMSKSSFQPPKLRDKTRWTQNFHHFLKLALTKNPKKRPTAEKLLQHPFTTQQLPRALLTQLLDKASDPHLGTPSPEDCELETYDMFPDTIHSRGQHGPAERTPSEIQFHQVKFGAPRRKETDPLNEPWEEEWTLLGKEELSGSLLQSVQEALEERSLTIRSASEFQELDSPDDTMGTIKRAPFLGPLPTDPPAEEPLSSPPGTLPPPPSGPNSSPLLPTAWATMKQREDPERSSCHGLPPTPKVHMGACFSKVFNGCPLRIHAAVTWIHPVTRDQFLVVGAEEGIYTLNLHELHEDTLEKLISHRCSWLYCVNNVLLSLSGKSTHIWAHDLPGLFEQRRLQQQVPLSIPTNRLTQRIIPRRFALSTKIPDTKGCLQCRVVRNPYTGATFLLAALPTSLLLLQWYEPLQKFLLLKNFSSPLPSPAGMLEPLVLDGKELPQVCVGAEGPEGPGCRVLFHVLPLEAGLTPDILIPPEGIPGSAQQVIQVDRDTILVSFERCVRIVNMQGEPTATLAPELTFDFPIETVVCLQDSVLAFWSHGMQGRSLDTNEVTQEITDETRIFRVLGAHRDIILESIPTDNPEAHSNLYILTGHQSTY

SMILES	observed	action	technique	tested at	endpoint	result
CC(C)(C)c1nc(-c2cccc(NS(=O)(=O)c3c(F)cccc3F)c2F)c(-c2ccnc(N)n2)s1	enzyme activity	inhibitor	radiometric	1 µM	remaining activity	115%
CCc1ccccc1C(=O)Nc1n[nH]c2c(C)c(F)c(C3C(C#N)=C(C)N(C)C(C)=C3C#N)cc12	cell-free assay	–	competition with immobilised ligand	1 µM	remaining binding	100%
Cc1cnc(NC2CCOCC2)nc1-n1cnc(C(=O)NC(CN)c2cc(F)cc(Cl)c2)c1 (centres unmarked)	enzyme activity	inhibitor	radiometric	1 µM	remaining activity	100%
CSc1cccnc1N1CCN(Cc2nc3ccccc3[nH]2)CC1	cell-free assay	–	competition with immobilised ligand	1 µM	remaining binding	100%
COc1cc(/C=C/C(=O)CC(=O)/C=C/c2ccc(O)c(OC)c2)ccc1O	enzyme activity	inhibitor	–	1 µM	activity vs control	103%
CCN(CC)CCNC(=O)c1c(C)[nH]c(/C=C2\C(=O)Nc3ccc(F)cc32)c1C	enzyme activity	inhibitor	–	10 µM	inhibition	92%
O=C(O)[C@H]1[C@H](Cn2nnc3ccccc3c2=O)CC[C@@H]1C(=O)c1ccc(OCCC2CCOCC2)cc1	cell-free assay	–	competition with immobilised ligand	1 µM	remaining binding	100%
CNC(=O)c1cc(Oc2ccc(NC(=O)Nc3ccc(Cl)c(C(F)(F)F)c3)cc2)ccn1	enzyme activity	inhibitor	–	10 µM	inhibition	46%
Cn1c(=O)n(-c2ccc(C(C)(C)C#N)cc2)c2c3cc(-c4cnc5ccccc5c4)ccc3ncc21	enzyme activity	inhibitor	–	10 µM	remaining activity	12%
CCN(CC)c1ccc(C2=NNC(=O)CC2C)cc1[N+](=O)[O-] (centres unmarked)	enzyme activity	inhibitor	–	10 µM	remaining activity	97%
COc1cc(Nc2cnc(C#N)c(O[C@H](C)CN(C)C)n2)ncc1-c1cnn(C)c1	enzyme activity	inhibitor	radiometric	1 µM	remaining activity	102%
C[C@H](c1ccnc(Nc2nc3ccc(-c4cc(N(C)C)ncn4)cc3[nH]2)c1)N1CCN(C(=O)CC(F)(F)F)CC1	cell-free assay	–	competition with immobilised ligand	0.1 µM	remaining binding	100%
Nc1ncnc2occ(-c3ccc(NC(=O)Nc4cc(C(F)(F)F)ccc4F)cc3)c12	cell-free assay	inhibitor	–	20 µM	remaining signal	0%
CC(C)(O)[C@H]1CC[C@H](Nc2ccc3ncc(-c4cccc(C(F)(F)F)c4)n3n2)CC1	enzyme activity	inhibitor	–	1 µM	remaining activity	94.6%
C[C@@H](c1cccc(C#N)c1)n1cc(Cl)cc(C(N)=O)c1=N	cell-free assay	–	competition with immobilised ligand	1 µM	remaining binding	90%
COc1cc2ncnc(Nc3ccc(Oc4ccccc4)cc3C)c2cc1OC	enzyme activity	inhibitor	–	1 µM	inhibition	2%
Cc1ccc(Nc2nccc(N(C)c3ccc4c(C)n(C)nc4c3)n2)cc1S(N)(=O)=O	enzyme activity	inhibitor	–	0.3 µM	inhibition	16%
O=C1NC(c2ccccn2)Sc2ccccc21 (centres unmarked)	cell-free assay	–	competition with immobilised ligand	1 µM	remaining binding	83%
FC(F)(F)Oc1cccc(-c2cnc3ccc(-c4ccncc4)nn23)c1	enzyme activity	inhibitor	radiometric	1 µM	activity vs control	37%
Cc1cc(NC(=O)c2cccc3cc(-c4cccc5[nH]nc(N)c45)ccc23)ccc1F	enzyme activity	inhibitor	–	0.1 µM	activity vs control	88%
O=C1Nc2ccc(Cl)cc2C1=Cc1cc(Cl)c(O)c(Cl)c1	cell-free assay	–	–	0.5 µM	remaining signal	62.6%
O=C(Nc1cccnn1)N1CCC(=Cc2cccc(Oc3ccc(C(F)(F)F)cn3)c2)CC1	cell-free assay	–	competition with immobilised ligand	1 µM	remaining binding	100%
COc1cc2ncnc(Nc3ccc(F)c(Cl)c3)c2cc1OCCCN1CCOCC1	cell-free assay	–	–	0.5 µM	remaining signal	104%
Cc1sc(C(=O)NC2COC2)cc1-n1cc(NC(=O)Nc2c(F)cccc2Cl)cn1	enzyme activity	inhibitor	–	10 µM	remaining activity	90.2%
COc1ccc2c(O[C@@H]3C[C@H]4C(=O)N[C@]5(C(=O)O)CC5/C=C\CCCCC[C@H](NC(=O)OC5CCCC5)C(=O)N4C3)cc(-c3csc(NC(=O)C(C)C)n3)nc2c1C (some centres unmarked)	cell-free assay	–	competition with immobilised ligand	1 µM	remaining binding	100%
COc1cc(Nc2c(C#N)cnc3cc(OCCCN4CCN(C)CC4)c(OC)cc23)c(Cl)cc1Cl	cell-free assay	–	–	0.5 µM	remaining signal	3.16%
